Data set [1] in a line: (§1) Antiviral activity against HBV genotype C infected in primary human hepatocytes PXB cells assessed as inhibition of viral DNA level after 14 days by qPCR analysis. As to conditions: Hepatitis B virus, 336 h. Type of data set: functional, cell-based. Summed up:
(§2)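 PXB cells (primary human hepatocytes from humanized-liver chimeric mice) in dHCGM, 37 °C, 5% CO2; infected with HBV C_AT at 3 genome equivalents/cell while treated with 0.01–10 μM compound; after 1 day, compound-containing medium exchanged every 3 or 4 days for 14 days. Cellular DNA purified and quantified, HBV DNA by qPCR; mean ± SE, n = 3.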

Data set [2] in a line: Half life in mouse liver microsomes at 29 umol/L preincubated for 5 mins followed by NADPH addition measured after 120 mins by HPLC analysis. Type of data set: ADME, Microsome. Summed up:
(§3)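 Compound (29 μmol/L, as added) combined with mouse or human liver microsomes (20 mg/mL stock), preincubated 5 min at 37 °C, then NADPH regenerating system added and incubated 0, 30, 60 or 120 min at 37 °C. Aliquots quenched in ice-cold MeOH, internal standard added, centrifuged; remaining compound quantified by HPLC against a calibration curve.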

Data set [3] in a line: Cytotoxicity against human […] cells harboring R6FLR-N replicons after 3 days by XTT assay. It counts as cell-based. Set-up: concentration or dose not given beside the values. Conditions: 72 h. Summed up: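 Replicon cells seeded at 3 × 10⁴ cells/well and exposed to compound for 3 days; viability by XTT. Values given as percent at 30 μM against DMSO control, mean of n = 2.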
(In general: In antiviral work, replicon cells carry a viral genome segment that copies itself.)

Data set [4] can be described thus: Half life in human liver microsomes at 29 umol/L preincubated for 5 mins followed by NADPH addition measured after 120 mins by HPLC analysis. It counts as ADME, Microsome. Summed up:
as §3
(In general: Liver microsomes are a subcellular fraction often used to study metabolism.)

The subject of another data set is Hepatocyte. Nature of the data set: Cytotoxicity against human primary hepatocytes PXB cells assessed as decrease in cell viability by RealTime-Glo MT assay. Type of data set: cell-based. Summed up:
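Viability read by RealTime-Glo MT in HBV C_AT-infected PXB cells (3 genome equivalents/cell) given 0.01–10 μM compound from infection onward, with compound-containing medium exchanged every 3 or 4 days over 14 days; mean ± SE, n = 3.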

A further data set deals with Hepatitis C virus. In words: Antiviral activity against HCV infected in human R6FLR-N replicon cells assessed as reduction in viral replication at 30 uM after 3 days by luciferase reporter gene assay. Set-up: scale not given: the % may be the effect or the level left. It counts as functional, Hepacivirus hominis. Summed up: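 R6FLR-N replicon cells, 3 × 10⁴ cells/well, grown in DMEM with 10% FBS and 500 μg/ml G418; compound added after 1 day, then 3 days of incubation. Luciferase read by Steady-Glo; percent inhibition at 30 μM expressed against DMSO control, mean of n = 2.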

Data set [5] can be described thus: Solubility of the compound by HPLC-UV analysis. It counts as physicochemical. Summed up: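 Dissolved compound solution injected into HPLC and peak area read by UV at 254 nm; concentration derived from a previously determined calibration curve.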
For the next data set, the species on record is Homo sapiens. Nature of the data set: Induction of IFN-stimulated gene expression response in human JHH7 cells assessed as upregulation of OAS1 mRNA expression at 3 to 30 uM after 3 days by qPCR analysis. Type of data set: functional, cell-based. Summed up:
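JHH-7 hepatoma cells in DMEM with 10% FBS, 37 °C, 5% CO2, exposed to 3 and 30 μM compound for 3 days. Total RNA purified and its concentration measured by UV spectrophotometry before OAS-1 mRNA measurement; mean ± SE, n = 3.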
Background: Quantitative PCR measures a nucleic acid by following its amplification.

Data set [6] relates to HBV genotype C. The data set is described as §1. Type of data set: functional, cell-based. Summed up: as §2
In data set [7] the test system is HBV genotype C. In words: Antiviral activity against HBV genotype C infected in primary human hepatocytes PXB cells assessed as inhibition of viral DNA level at 0.32 to 32 uM incubated for 7 days by qPCR analysis. Type of data set: functional, cell-based. Summed up: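 PXB cells in dHCGM infected with HBV C_AT, 3 genome equivalents/cell; medium exchanged every 3 or 4 days. After 28 days of infection, cells treated with the indicated concentrations for 7 days, pegylated IFNα2a run alongside. Cellular DNA purified and quantified, then HBV DNA measured by qPCR; mean ± SE, n = 3.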

The results in this text go back to ChEMBL document CHEMBL4330095, “Development of an anti-hepatitis B virus (HBV) agent through the structure-activity relationship of the interferon-like small compound CDM-3008” (Bioorg Med Chem, 2019).

In brackets after ≈: the same amount, converted by molar mass. Activity calls are given as the source filed them. The rule behind the calls is not given here.

On to `Cl.O=C(NC1CCNCC1)c1cn2c(ccc3c(C(F)(F)F)cc(C(F)(F)F)nc32)n1`, for which the IC50 (in general, the point on the concentration scale where inhibition reaches its midpoint) in data set [1] is 8.4 µM. For the same molecule, the half-life at 29 µM in [2] and in data set [4] was above 120 min each time. Also, the results for the Activity (in data set [3]; with Hepatocyte; in the data set with Hepatitis C virus) were 58.6%, “Non-Toxic” and 90.7%, respectively. In [5], the solubility (as a rule, the dissolved amount per volume that the medium holds) is above 30000 µg/mL. Moreover, the result in the data set listed under Homo sapiens was inactive.
As to `O=C(Nc1cccnc1)c1cn2c(ccc3c(C(F)(F)F)cc(C(F)(F)F)nc32)n1`, the Activity in [3] turned out to be 6.9%; in the data set with Hepatitis C virus, 63.6%. In data set [5], this molecule yielded a solubility below 100 µg/mL.
Regarding `CCCc1nnc(-c2cn3c(ccc4c(C(F)(F)F)cc(C(F)(F)F)nc43)n2)o1`, the Activity in data set [3] stood at 8.5%; with Hepatitis C virus, 15.3%.
Regarding `O=C(c1cn2c(ccc3c(C(F)(F)F)cc(C(F)(F)F)nc32)n1)N1CCNCC1`, the result with HBV genotype C [6] was Active.
In the case of `COCc1nnc(-c2cn3c(ccc4c(C(F)(F)F)cc(C(F)(F)F)nc43)n2)o1`, the figures for the Activity (in data set [3]; with Hepatitis C virus) were -2.5% and 4.8%, respectively.
With `O=C(Nc1ccccn1)c1cn2c(ccc3c(C(F)(F)F)cc(C(F)(F)F)nc32)n1`, the Activity in data set [3] was 1.6%; with Hepatitis C virus, 2.6%. In [5], the solubility was below 100 µg/mL.
The corresponding values for `O=C(Nc1ccncc1)c1cn2c(ccc3c(C(F)(F)F)cc(C(F)(F)F)nc32)n1` are 4.2%, 40.1% and below 100 µg/mL.
As for `Cc1nnc(-c2cn3c(ccc4c(C(F)(F)F)cc(C(F)(F)F)nc43)n2)o1`, the Activity in data set [3] was found to be 4.3%; in the data set with Hepatitis C virus, 89.8%.
Turning to `FC(F)(F)c1cc(C(F)(F)F)c2ccc3nc(-c4nnco4)cn3c2n1`, the half-life (as a rule, the time in which the quantity being followed falls by half) at 29 µM in data set [2] was 58.2 min; in data set [4] it was 34.1 min. Also, the Activity in data set [3] is listed as 3.1%; in the data set on Hepatitis C virus, 90.1 - 92.1%. Also, the outcome in the data set on HBV genotype C [7] and in the data set listed under Homo sapiens was Active. The concentration in solution in [5] (solubility) was 920 µg/mL (≈ 2470 µM).
As for `Cl.NCCOc1cc(C(F)(F)F)c2ccc3nc(-c4nnco4)cn3c2n1`, the IC50 in [1] turned out to be 10 µM. Further, the Activity is on record as 5.7% in data set [3], “Non-Toxic” in the data set on Hepatocyte and 28.1% in the data set on Hepatitis C virus. The molecule also returned a solubility in [5] of 19800 µg/mL. Further, the result in the data set filed under Homo sapiens was Active.
As for `OCc1nnc(-c2cn3c(ccc4c(C(F)(F)F)cc(C(F)(F)F)nc43)n2)o1`, the Activity in data set [3] is -7.4%; in the data set on Hepatitis C virus, 12%.
On to `Cl.NCCOc1cc(C(F)(F)F)c2ccc3nc(C(=O)Nc4ccncc4)cn3c2n1`, for which the result in the data set on HBV genotype C [6] was inactive. Also, the Activity in [3] amounted to 51.8%; in the data set on Hepatitis C virus, 78.2%. In addition, the solubility in data set [5] was above 30000 µg/mL.
